Data set [1] can be described thus: Drug level in C57BL/6J mouse serum assessed as metabolite formation treated with 4-(4-Methoxyphenyl)-8-methyl-5,6,7,8-tetrahydroquinazolin-2-amine at 20 mg/kg, po by LC-MS/MS analysis. Type of data set: ADME, organism-based. The settings on record: in vivo. The procedure, abridged:
(§1)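 After a single 20 mg/kg oral dose in fasted male C57BL/6J mice (n=5 per time point), the demethylated metabolite was measured by LC-MS/MS (m/z 256.1→240.1) in serum and brain homogenate up to 24 h. Metabolite/parent AUC ratio was derived.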

The nature of data set [2]: Drug level in C57BL/6J mouse brain assessed as metabolite formation treated with 4-(4-Methoxyphenyl)-8-methyl-5,6,7,8-tetrahydroquinazolin-2-amine at 20 mg/kg, po by LC-MS/MS analysis. In kind it is ADME, organism-based. As to conditions: in vivo. The procedure, abridged:
as §1

For the compound `CC1CCCc2c(-c3ccc(O)cc3)nc(N)nc21` (configuration not stated), the Drug metabolism result in data set [1] and in data set [2] was “Metabolite_Detected” in each case.

Values taken from ChEMBL document CHEMBL4393678, “Novel Tetrahydroquinazolinamines as Selective Histamine 3 Receptor Antagonists for the Treatment of Obesity” (J Med Chem, 2019).
